Measured values as given in ChEMBL document CHEMBL1121783, “Potential inhibitors of nucleotide biosynthesis. 1. Nitrosoureidonucleosides. 2” (J Med Chem, 1981).
One block for each molecule: values may come before it. The source made the active and inactive calls. No cut-off for these calls is given here.

Assays:
[1] = Half-life in pH 7 phosphate buffer by using high-performance LC method
HEp-2 [2] = experiment: Growth, % of control, at a dose of 20 ug/ml against growth of H.Ep.-2 cells; 75-80%; conditions: Homo sapiens
[3] = Half-life in plasma by using UV method; format: ADME, cell-free
HEp-2 [4] = experiment: Growth, % of control, at a dose of 20 ug/ml against growth of H.Ep.-2 cells; 75-80%; conditions: Homo sapiens; remark: listed apart in the source
[5] = Half-life in pH 7 phosphate buffer by using high-performance LC method; remark: listed apart in the source
Nucleic Acid [6] = experiment: Percent inhibitory activity dose at 100 ug/mL to inhibit the incorporation of hypoxanthine and gaunine in RNA; format: functional
Nucleic Acid [7] = experiment: Percent inhibitory activity dose at 100 ug/mL to inhibit the incorporation of hypoxanthine and gaunine in DNA; format: functional
[8] = Half-life in pH 7 phosphate buffer by using high-performance LC method; remark: listed apart in the source
[9] = Activity against hypoxanthine phosphoribosyltransferase; Not significant; format: functional
P388 [10] = experiment: Activity against P388 leukemia cells; Inactive; format: functional; conditions: Mus musculus
How it was run: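 In vivo P388 leukemia model; compound given daily for 9 days; activity scored as percent increase in life span (ILS).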

P388 [11] = experiment: Activity at a dose of 400 mg/kg against P388 leukemia cells; format: functional; conditions: Mus musculus
How it was run: (§1)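 P388 leukemia test: the compound was given daily for 9 days at 200 or 400 mg/kg. Activity is reported as percent increase in life span (ILS).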

P388 [12] = experiment: Activity at a dose of 200 mg/kg for 9 days against P388 leukemia cells; format: functional; conditions: Mus musculus, P388, 216 h
How it was run: as §1

SMILES: O=NN(CCCl)C(=O)NC1CCCCC1 [LOMUSTINE]
half-life [1]: 0.88 h

SMILES: CNC(=O)NCCNC(=O)C1OC(n2cc(C)c(=O)[nH]c2=O)CC1O (configuration not stated)
growth, % of control at 20 µg/mL (HEp-2 [2]): 75%

SMILES: CN(N=O)C(N)=O [N-METHYL-N-NITROSUREA]
half-life [1]: 0.12 h

SMILES: CNC(=O)NCCNC(=O)[C@H]1OC(n2cnc3c(O)ncnc32)[C@H](O)[C@@H]1O (some centres not stated)
growth, % of control at 20 µg/mL (HEp-2 [2]): 75%

SMILES: CN(N=O)C(=O)NCCNC(=O)[C@H]1OC(n2ccc(=O)[nH]c2=O)[C@H](O)[C@@H]1O (some centres not stated)
half-life [5]: 17 h
ILS at 400 mg/kg (P388 [11]): 26%
ILS at 200 mg/kg (P388 [12]): 28%

Further lines, with some results ahead:

half-life [1]: 29 h
SMILES: Cc1cn(C2CC(O)C(C(=O)NCCNC(=O)N(C)N=O)O2)c(=O)[nH]c1=O (configuration not stated)

half-life [1]: 12 h
SMILES: O=NN(CCNC(=O)[C@H]1OC(n2cnc3c(O)ncnc32)[C@H](O)[C@@H]1O)C(=O)NC1CCCCC1 (some centres not stated)

half-life [3]: 11 h
SMILES: Cc1cn(C2C[C@H](O)[C@@H](C(=O)NCCN(N=O)C(=O)NC3CCCCC3)O2)c(=O)[nH]c1=O (some centres not stated)

half-life [5]: 8 h
SMILES: O=NN(CCNC(=O)[C@H]1OC(n2ccc(=O)[nH]c2=O)[C@H](O)[C@@H]1O)C(=O)NC1CCCCC1 (some centres not stated)
growth, % of control at 20 µg/mL (HEp-2 [4]): 75%

half-life [8]: 127 h
inhibition [9]: inactive
SMILES: CN(N=O)C(=O)NCCNC(=O)[C@H]1OC(n2cnc3c(O)ncnc32)[C@H](O)[C@@H]1O (some centres not stated)
inhibition (Nucleic Acid [6]): 61%
inhibition (Nucleic Acid [7]): 35%
inhibition (P388 [10]): inactive
